Laboratory results published in ChEMBL document CHEMBL1140214, “Antitumor activity of new substituted 3-(5-imidazo[2,1-b]thiazolylmethylene)-2-indolinones and 3-(5-imidazo[2,1-b]thiadiazolylmethylene)-2-indolinones: selectivity against colon tumor cells and effect on cell cycle-related events” (2008).
Activity calls are given as the source filed them. No cut-off for these calls is given here.

Columns and labels:
[1] = Antitumor activity against human prostate cancer cells after 48 hrs by SRB assay; type: functional, Cancer cell lines; settings: for GI50 / TGI: Homo sapiens, Cancer cell lines, 48 h; for TGI: read-out: pTGI (converted)
Summary of the method: (§1)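 NCI 60-cell panel two-stage screen: a single-dose pass at 10^-5 M, then five-dose testing for active compounds. Compounds were dissolved in DMSO and tested at five 10-fold dilutions, the highest 10^-4 M (10^-3 M in some cases). Results are given as the negative log molar concentration at three end points: pGI50, pTGI (total growth inhibition) and pLC50. Means are panel-subtype averages.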

[2] = Antitumor activity against human Colon cancer cells after 48 hrs by SRB assay; type: functional, Cancer cell lines; settings: for GI50 / TGI / LC50 (50% lethal concentration): Homo sapiens, Cancer cell lines, 48 h; for TGI: read-out: pTGI (converted); summary of the method: as §1
[3] = biological target: T1, Ornithine decarboxylase (Homo sapiens) (UniProt P11926); test: Inhibition of ornithine decarboxylase in human HT-29 cells assessed as release of radioactive CO2 from [14C-carboxyl] ornithine; type: cell-based
T1 sequence (whole entry): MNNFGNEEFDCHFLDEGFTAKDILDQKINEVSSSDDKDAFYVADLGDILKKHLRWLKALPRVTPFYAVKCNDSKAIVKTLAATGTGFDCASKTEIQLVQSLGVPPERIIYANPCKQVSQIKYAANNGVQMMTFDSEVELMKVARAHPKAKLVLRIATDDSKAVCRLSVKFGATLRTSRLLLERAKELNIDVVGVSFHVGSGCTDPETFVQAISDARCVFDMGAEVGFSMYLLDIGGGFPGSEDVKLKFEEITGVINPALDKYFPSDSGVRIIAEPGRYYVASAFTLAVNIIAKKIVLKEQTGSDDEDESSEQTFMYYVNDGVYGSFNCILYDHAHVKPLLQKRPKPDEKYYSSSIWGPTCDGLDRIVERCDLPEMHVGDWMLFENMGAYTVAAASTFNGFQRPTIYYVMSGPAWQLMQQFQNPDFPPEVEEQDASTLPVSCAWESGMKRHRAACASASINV
Summary of the method: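 Extracts were taken from HT-29 cells after 24 h exposure to the indicated concentrations of test compound or vincristine. ODC activity was read as 14CO2 released from [14C-carboxyl]ornithine. Mean ± SEM, n=3.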

[4] = system: NSCLC; test: Antitumor activity against human NSCLC cells after 48 hrs by SRB assay; type: functional; settings: for GI50 / TGI: Homo sapiens, NSCLC, 48 h; for TGI: read-out: pTGI (converted); summary of the method: as §1
[5] = Antitumor activity against human renal cancer cells after 48 hrs by SRB assay; type: functional, Cancer cell lines; settings: for GI50 / TGI: Homo sapiens, Cancer cell lines, 48 h; for TGI: read-out: pTGI (converted); summary of the method: as §1
[6] = system: Leukemia cell; test: Antitumor activity against human Leukemia cells after 48 hrs by SRB assay; type: functional; settings: for TGI: read-out: pTGI (converted); summary of the method: as §1
[7] = system: Melanoma cell; test: Antitumor activity against human Melanoma cells after 48 hrs by SRB assay; type: functional; settings: for CC50: read-out: pLC50 (the source's name) (converted); for TGI: read-out: pTGI (converted); summary of the method: as §1
[8] = system: HT-29; test: Cell cycle arrest in human HT-29 cells assessed as accumulation at G2/M phase at 30 nM after 24 hrs by flow cytometry; type: functional, cell-based
Summary of the method: (§2)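 HT-29 cells were grown in RPMI 1640 with 10% FBS and 2 mM L-glutamine at 37 °C, 5% CO2, and treated 24 h after plating at 2 × 10^4 cells/cm^2. Exposure was 24 h at 0.5–2 µM test compound or 30 nM vincristine, with DMSO controls. Cells were stained with propidium iodide, RNase and NP-40 for 30 min in the dark, then DNA content was read by flow cytometry. Mean ± SEM, n=3.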

[9] = Antitumor activity against human Breast cancer cells after 48 hrs by SRB assay; type: functional, Cancer cell lines; settings: for GI50 / TGI: Homo sapiens, Cancer cell lines, 48 h; for TGI: read-out: pTGI (converted); summary of the method: as §1
[10] = Antitumor activity against human CNS cancer cells after 48 hrs by SRB assay; type: functional, Cancer cell lines; settings: for TGI: read-out: pTGI (converted); summary of the method: as §1
[11] = Antitumor activity against human ovarian cancer cells after 48 hrs by SRB assay; type: functional, Cancer cell lines; settings: for GI50 / TGI: Homo sapiens, Cancer cell lines, 48 h; for TGI: read-out: pTGI (converted); summary of the method: as §1
[12] = system: HT-29; test: Cell cycle arrest in human HT-29 cells assessed as accumulation at G2/M phase at 2 uM after 24 hrs by flow cytometry; type: functional; summary of the method: as §2
[13] = system: HT-29; test: Inhibition of cell proliferation in human HT-29 cells at 2 uM; type: functional, cell-based
Summary of the method: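 HT-29 cells in RPMI 1640 with 10% FBS were exposed to compound in fresh medium 24 h after plating, with DMSO controls. Cells were counted daily and viability was checked by Trypan blue exclusion.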

[14] = system: HT-29; test: Increase in cellular tubulin condensation in human HT-29 cells at 1 uM after 24 hrs using DAPI staining by immunofluorescence technique; type: functional, cell-based
Summary of the method: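 HT-29 cells on glass coverslips at 1 × 10^4 cells/cm^2 were treated 24 h at 1 µM, or with 30 nM vincristine. After fixation they were stained overnight at 4 °C with anti-α-tubulin mouse monoclonal, then 1 h at room temperature with FITC anti-mouse IgG, and counterstained with DAPI. Imaging was by laser scanning confocal microscopy.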

[15] = system: HT-29; test: Cell cycle arrest in human HT-29 cells assessed as accumulation at G2/M phase after 24 hrs by flow cytometry; type: functional, cell-based; summary of the method: as §2
[16] = system: HT-29; test: Induction of apoptosis in human HT-29 cells assessed as caspase activity after 48 hrs by fluorimetric assay; type: functional, cell-based
Summary of the method: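 DEVDase (caspase) activity was measured fluorometrically in extracts of HT-29 cells treated for 24 or 48 h at the indicated concentrations.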

[17] = Homo sapiens, Leukemia cell, 48 h
[18] = Homo sapiens, Melanoma cell, 48 h, read-out: pGI50 (converted)
[19] = Homo sapiens, Melanoma cell, 48 h
[20] = Homo sapiens, Cancer cell lines, 48 h, read-out: pGI50 (converted)
[21] = Homo sapiens, Cancer cell lines, 48 h

| SMILES | GI50 [6, 17] | GI50 [7, 18] | GI [1] | GI50 [1] | GI [2] | GI50 [2] | TGI [2] | GI [4] | GI50 [4] | TGI [4] | GI [5] | GI50 [5] | TGI [5] | GI [6] | TGI [6, 17] | GI [9] | GI50 [9] | GI50 [10, 20] | GI [11] | GI50 [11] | other results |
| --- | --- | --- | --- | --- | --- | --- | --- | --- | --- | --- | --- | --- | --- | --- | --- | --- | --- | --- | --- | --- | --- |
| CC[C@]1(O)C[C@H]2CN(CCc3c([nH]c4ccccc34)[C@@](C(=O)OC)(c3cc4c(cc3OC)N(C=O)[C@H]3[C@@](O)(C(=O)OC)[C@H](OC(C)=O)[C@]5(CC)C=CCN6CC[C@]43[C@@H]65)C2)C1.O=S(=O)(O)O [VINCRISTINE SULFATE] | 0.1 µM | 0.158 µM | 0.13 µM | 0.126 µM | 0.1 µM | 0.1 µM | 3.98 µM | 0.25 µM | 0.251 µM | 15.8 µM | 0.32 µM | 0.316 µM | 20 µM | 0.1 µM | 15.8 µM | 0.32 µM | 0.316 µM | 0.126 µM | 0.32 µM | 0.316 µM | TGI [1]: 6.31 µM; Activity [3]: Active; CC50 [7, 19]: 251 µM; TGI [7, 19]: 7.94 µM; Activity [8]: Active; TGI [9]: 7.94 µM; TGI [10, 21]: 6.31 µM; TGI [11]: 20 µM |
| COc1ccc(OC)c(-c2nc3sccn3c2/C=C2/C(=O)N(C)c3ccccc32)c1 | 7.41 µM | 19.5 µM | 25.12 µM | 25.1 µM | 23.44 µM | 23.4 µM | 67.6 µM | 26.92 µM | 26.9 µM | 74.1 µM | 27.54 µM | 27.5 µM | 72.4 µM | 7.41 µM | 44.7 µM | 15.85 µM | 15.8 µM | 21.4 µM | 29.51 µM | 29.5 µM | TGI [1]: 91.2 µM; LC50 (50% lethal concentration) [2]: 95.5 µM; LC50 (concentration killing 50% of cells) [6, 17]: 97.7 µM; GI50 [7]: 19.5 µM; CC50 [7, 19]: 87.1 µM; TGI [7, 19]: 47.9 µM; TGI [9]: 53.7 µM; GI50 [10]: 21.38 µM; LC50 [10, 21]: 97.7 µM; TGI [10, 21]: 57.5 µM; TGI [11]: 81.3 µM |
| Cc1cn2c(/C=C3/C(=O)N(C)c4ccc(Cl)cc43)c(C)nc2s1 | 1.45 µM | 5.5 µM | 1 µM | 1 µM | 2.69 µM | 2.69 µM | 38 µM | 7.94 µM | 7.94 µM | 41.7 µM | 6.03 µM | 6.03 µM | 61.7 µM | 1.45 µM | 11.7 µM | 6.76 µM | 6.76 µM | 3.16 µM | 3.8 µM | 3.8 µM | TGI [1]: 4.37 µM; LC50 (50% lethal concentration) [2]: 83.2 µM; GI50 [7]: 5.5 µM; TGI [7, 19]: 63.1 µM; TGI [9]: 33.1 µM; GI50 [10]: 3.16 µM; LC50 [10, 21]: 79.4 µM; TGI [10, 21]: 28.8 µM; TGI [11]: 44.7 µM |

Further lines, with some results ahead:

| GI50 [6, 17] | GI50 [7, 18] | SMILES | GI [1] | GI50 [1] | GI [2] | GI50 [2] | TGI [2] | GI [4] | GI50 [4] | TGI [4] | GI [5] | GI50 [5] | TGI [5] | GI [6] | TGI [6, 17] | GI [9] | GI50 [9] | GI50 [10, 20] | GI [11] | GI50 [11] | other results |
| --- | --- | --- | --- | --- | --- | --- | --- | --- | --- | --- | --- | --- | --- | --- | --- | --- | --- | --- | --- | --- | --- |
| 1.15 µM | 6.31 µM | COc1ccc2c(c1)/C(=C\c1c(C)nc3sc(C)nn13)C(=O)N2 | 3.89 µM | 3.89 µM | 0.69 µM | 0.692 µM | 41.7 µM | 5.37 µM | 5.37 µM | 56.2 µM | 6.17 µM | 6.17 µM | 91.2 µM | 1.15 µM | 38 µM | 2.63 µM | 2.63 µM | 2.51 µM | 5.01 µM | 5.01 µM | Activity [12]: 58%; Activity [3]: Dose-dependent effect; Activity [13]: Active; Activity [14]: Active; Activity [15]: Dose-dependent effect; GI50 [7]: 6.31 µM; TGI [7, 19]: 69.2 µM; Activity [16]: Active; TGI [9]: 75.9 µM; GI50 [10]: 2.51 µM; TGI [10, 21]: 38 µM; TGI [11]: 72.4 µM |
| 4.07 µM | 16.2 µM | COc1ccc2c(c1)/C(=C\c1c(-c3ccc(C)cc3)nc3sc(C)cn13)C(=O)N2 | 4.68 µM | 4.68 µM | 12.88 µM | 12.9 µM | 66.1 µM | 14.45 µM | 14.5 µM | 77.6 µM | 13.18 µM | 13.2 µM | 67.6 µM | 4.07 µM | 51.3 µM | 12.88 µM | 12.9 µM | 14.5 µM | 18.2 µM | 18.2 µM | GI50 [7]: 16.22 µM; TGI [7, 19]: 55 µM; GI50 [10]: 14.45 µM; TGI [11]: 97.7 µM |
| 5.01 µM | 13.2 µM | Cc1cn2c(/C=C3/C(=O)N(C)c4ccccc43)c(C)nc2s1 | 21.38 µM | 21.4 µM | 4.57 µM | 4.57 µM | 69.2 µM | 17.78 µM | 17.8 µM | 75.9 µM | 22.39 µM | 22.4 µM | 97.7 µM | 5.01 µM | 20.9 µM | 5.5 µM | 5.5 µM | 8.71 µM | 15.49 µM | 15.5 µM | GI50 [7]: 13.18 µM; TGI [7, 19]: 72.4 µM; TGI [9]: 55 µM; GI50 [10]: 8.71 µM; TGI [10, 21]: 51.3 µM; TGI [11]: 74.1 µM |
| 16.2 µM | 45.7 µM | Cc1nn2c(/C=C3/C(=O)Nc4ccccc43)c(C)nc2s1 | 47.86 µM | 47.9 µM | 9.33 µM | 9.33 µM | – | 38.9 µM | 38.9 µM | – | 61.66 µM | 61.7 µM | – | 16.22 µM | – | 22.91 µM | 22.9 µM | 49 µM | 50.12 µM | 50.1 µM | GI50 [7]: 45.71 µM; GI50 [10]: 48.98 µM |
